Data: ChEMBL document CHEMBL4049428, “Exploring Derivatives of Quinazoline Alkaloid l-Vasicine as Cap Groups in the Design and Biological Mechanistic Evaluation of Novel Antitumor Histone Deacetylase Inhibitors” (J Med Chem, 2017)
Calls of active or inactive are those of the source. The calls are words filed in the database; no cut-off is given here.

What was measured:
A549 = assay: Cytotoxicity against human A549 cells assessed as growth inhibition at 10 uM after 48 hrs by MTT assay; type: functional; settings: A549, 48 h, read-out: GI
How it was run: (§1)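 MTT assay, 48 h exposure; adherent lines seeded 12 h and suspension lines 4 h before compound. Media: RPMI-1640/10% FCS (THP-1, HL-60, Colo-205, Caco-2, A549), DMEM/10% FCS (A549, MIAPaCa-2, MCF-7). MTT 4 h, formazan dissolved in DMSO, absorbance 570 nm. Mean ± S.D of three experiments in triplicate; SAHA 5 µM reference.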

[1] = target: Polyamine deacetylase HDAC10 (Homo sapiens, UniProt Q969S8); assay: Inhibition of HDAC 10 in human HeLa nuclear extract measured after 60 mins by fluorometric analysis
MIA PaCa-2 = assay: Cytotoxicity against human MIAPaCa2 cells assessed as growth inhibition at 10 uM after 48 hrs by MTT assay; type: functional; settings: MIA PaCa-2, 48 h, read-out: GI; how it was run: as §1
Mus musculus = assay: Toxicity in CDF1 mouse assessed as mortality at 50 mg/kg, ip administered for 9 consecutive days measured up to 18 days; type: organism-based; settings: in vivo, 432 h
How it was run: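 P388 leukemia cells were harvested from 6–7-day-old ascites grown in the peritoneum of female DBA/2 mice. Female CDF1 mice (18–23 g) received 5×10^5 cells i.p. on day 0. Next day they were randomized into groups of 7 and dosed i.p. daily for 9 consecutive days; controls got 0.2 ml normal saline. Mortality was followed to day 18, with median survival time and %T/C calculated.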

Histone deacetylase 2 = Histone deacetylase 2 (Homo sapiens, UniProt Q92769); assay: Inhibition of HDAC 2 in human HeLa nuclear extract using HDAC substrate-3 measured after 60 mins by fluorometric analysis
MOLT-4 [2] = assay: Cytotoxicity against human MOLT4 cells assessed as growth inhibition at 10 uM after 48 hrs by MTT assay; type: functional; settings: MOLT-4, 48 h, read-out: GI
HL-60 [3] = assay: Induction of reactive oxygen species in human HL60 cells at 5 uM measured after 48 hrs by H2DCFDA dye-based flow cytometric analysis (reference value: 0.4%); type: functional
Homo sapiens [4] = species on record: Homo sapiens; assay: Inhibition of HDAC in human HL60 cells assessed as increase in acetylated H4K5 levels after 48 hrs by Western blot analysis; type: cell-based
How it was run: (§2)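 Cells seeded 2-4 h, treated 48 h with graded compound concentrations (SAHA control); histones acid-extracted (HEPES pH 9 buffer, 0.2 N HCl, 1 h on ice), Bradford-normalised, resolved on 18% SDS gels, blotted to PVDF, probed for acetyl-H3K18 and acetyl-H4K5 with H3 and β-actin loading controls; ECL detection.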

MOLT-4 [5] = assay: Induction of mitochondrial membrane potential loss in human MOLT4 cells at 5 uM measured after 48 hrs by Rh123 dye-based flow cytometric analysis (reference value: 9.6%); type: functional
How it was run: (§3)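 Cells seeded in 6-well plates 2-4 h, then 48 h with compound; Rh-123 1 µM added for the final half hour; cells centrifuged, washed twice in PBS, resuspended in PBS, and Ψm loss quantified by flow cytometry as percentage of cells.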

HL-60 [6] = assay: Induction of autophagy in human HL60 cells assessed as intracellular LC-3B distribution at 10 uM after 48 hrs by DAPI dye-based immunofluorescent microscopic analysis; type: functional, cell-based
How it was run: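 After 48 h treatment (SAHA 1.0 µM control), cells put on poly-lysine coverslips, fixed 15 min in 4% paraformaldehyde, permeabilised with 0.1% Triton X-100, blocked in 10% BSA; anti-LC-3B 1:100 for 1 h, Alexa Fluor 488 secondary 1:500 for 1 h, DAPI 1 µg/ml counterstain; imaged with 60X oil objective.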

Homo sapiens [7] = species on record: Homo sapiens; assay: Inhibition of HDAC in human MOLT4 cells assessed as increase in acetylated H3K18 levels after 48 hrs by Western blot analysis; type: cell-based; how it was run: as §2
MOLT-4 [8] = assay: Induction of mitochondrial membrane potential loss in human MOLT4 cells at 0.125 uM measured after 48 hrs by Rh123 dye-based flow cytometric analysis (reference value: 9.6%); type: functional; how it was run: as §3
HL-60 [9] = assay: Induction of reactive oxygen species in human HL60 cells at 1 uM measured after 48 hrs by H2DCFDA dye-based flow cytometric analysis (reference value: 0.4%); type: functional
MOLT-4 [10] = assay: Induction of reactive oxygen species in human MOLT4 cells at 0.125 uM measured after 48 hrs by H2DCFDA dye-based flow cytometric analysis (reference value: 1.1%); type: functional
HL-60 [11] = assay: Cytotoxicity against human HL60 cells assessed as growth inhibition after 48 hrs by MTT assay; type: functional, cell-based; settings: HL-60, 48 h
Caco-2 = assay: Cytotoxicity against human Caco2 cells assessed as growth inhibition after 48 hrs by MTT assay; type: functional, cell-based; settings: Caco-2, 48 h
HL-60 [12] = assay: Induction of mitochondrial membrane potential loss in human HL60 cells at 1 uM measured after 48 hrs by Rh123 dye-based flow cytometric analysis (reference value: 5.6%); type: functional; how it was run: as §3
Histone deacetylase 11 = Histone deacetylase 11 (Homo sapiens, UniProt Q96DB2); assay: Inhibition of HDAC 11 in human HeLa nuclear extract using fluorogenic HDAC class 2A substrate measured after 60 mins by fluorometric analysis
MOLT-4 [13] = assay: Induction of mitochondrial membrane potential loss in human MOLT4 cells at 1 uM measured after 48 hrs by Rh123 dye-based flow cytometric analysis (reference value: 9.6%); type: functional; how it was run: as §3
Histone deacetylase 3 = Histone deacetylase 3 (Homo sapiens, UniProt O15379); assay: Inhibition of HDAC 3 in human HeLa nuclear extract using HDAC substrate-3 measured after 60 mins by fluorometric analysis
COLO 205 = assay: Cytotoxicity against human COLO205 cells assessed as growth inhibition at 10 uM after 48 hrs by MTT assay; type: functional; settings: COLO 205, 48 h, read-out: GI; how it was run: as §1
MOLT-4 [14] = assay: Induction of mitochondrial membrane potential loss in human MOLT4 cells at 10 uM measured after 48 hrs by Rh123 dye-based flow cytometric analysis (reference value: 90.4%); type: functional; how it was run: as §3
[15] = Inhibition of HDAC in human HeLa nuclear extract using Boc-Lys(Ac)-AMC as substrate measured after 30 mins by fluorometric analysis
MOLT-4 [16] = assay: Cytotoxicity against human MOLT4 cells assessed as growth inhibition after 48 hrs by MTT assay; type: functional, cell-based; settings: MOLT-4, 48 h
Histone deacetylase 8 = Histone deacetylase 8 (Homo sapiens, UniProt Q9BY41); assay: Inhibition of HDAC 8 in human HeLa nuclear extract using fluorogenic HDAC class 2A substrate measured after 60 mins by fluorometric analysis
MCF7 = assay: Cytotoxicity against human MCF7 cells assessed as growth inhibition at 10 uM after 48 hrs by MTT assay; type: functional; settings: MCF7, 48 h, read-out: GI; how it was run: as §1
PC-3 = assay: Cytotoxicity against human PC3 cells assessed as growth inhibition after 48 hrs by MTT assay; type: functional, cell-based; settings: PC-3, 48 h
THP-1 = assay: Cytotoxicity against human THP1 cells assessed as growth inhibition after 48 hrs by MTT assay; type: functional, cell-based; settings: THP-1, 48 h
MOLT-4 [17] = assay: Induction of reactive oxygen species in human MOLT4 cells at 1 uM measured after 48 hrs by H2DCFDA dye-based flow cytometric analysis (reference value: 1.1%); type: functional

Chain of Polyamine deacetylase HDAC10 (Q969S8 whole entry): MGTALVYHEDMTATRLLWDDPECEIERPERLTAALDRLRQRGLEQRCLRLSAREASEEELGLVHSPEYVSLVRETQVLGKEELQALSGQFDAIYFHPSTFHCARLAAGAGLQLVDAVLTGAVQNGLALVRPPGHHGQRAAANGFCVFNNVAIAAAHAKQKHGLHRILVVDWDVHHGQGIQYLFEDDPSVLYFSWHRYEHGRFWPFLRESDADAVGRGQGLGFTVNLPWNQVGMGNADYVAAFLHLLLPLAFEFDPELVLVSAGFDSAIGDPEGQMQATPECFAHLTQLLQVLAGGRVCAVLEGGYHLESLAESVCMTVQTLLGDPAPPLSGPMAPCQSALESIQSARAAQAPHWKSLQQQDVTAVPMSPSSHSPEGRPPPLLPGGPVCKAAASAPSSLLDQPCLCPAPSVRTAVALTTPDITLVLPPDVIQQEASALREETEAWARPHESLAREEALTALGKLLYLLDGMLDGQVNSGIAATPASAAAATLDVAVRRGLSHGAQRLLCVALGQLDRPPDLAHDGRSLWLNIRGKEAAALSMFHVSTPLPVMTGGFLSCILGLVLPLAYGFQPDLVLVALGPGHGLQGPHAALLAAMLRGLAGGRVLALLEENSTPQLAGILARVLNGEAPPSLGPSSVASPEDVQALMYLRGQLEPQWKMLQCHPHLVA
Chain of Histone deacetylase 8 (Q9BY41 whole entry): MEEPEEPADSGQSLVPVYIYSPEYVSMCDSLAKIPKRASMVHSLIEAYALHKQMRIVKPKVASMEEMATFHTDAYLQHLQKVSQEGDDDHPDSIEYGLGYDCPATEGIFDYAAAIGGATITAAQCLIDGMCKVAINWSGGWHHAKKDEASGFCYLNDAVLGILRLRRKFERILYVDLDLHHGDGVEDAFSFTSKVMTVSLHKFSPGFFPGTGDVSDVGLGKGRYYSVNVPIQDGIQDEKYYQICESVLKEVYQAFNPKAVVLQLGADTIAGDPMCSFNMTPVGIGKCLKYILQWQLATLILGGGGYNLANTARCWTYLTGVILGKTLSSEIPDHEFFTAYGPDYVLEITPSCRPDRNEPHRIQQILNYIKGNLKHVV
Chain of Histone deacetylase 3 (O15379 whole entry): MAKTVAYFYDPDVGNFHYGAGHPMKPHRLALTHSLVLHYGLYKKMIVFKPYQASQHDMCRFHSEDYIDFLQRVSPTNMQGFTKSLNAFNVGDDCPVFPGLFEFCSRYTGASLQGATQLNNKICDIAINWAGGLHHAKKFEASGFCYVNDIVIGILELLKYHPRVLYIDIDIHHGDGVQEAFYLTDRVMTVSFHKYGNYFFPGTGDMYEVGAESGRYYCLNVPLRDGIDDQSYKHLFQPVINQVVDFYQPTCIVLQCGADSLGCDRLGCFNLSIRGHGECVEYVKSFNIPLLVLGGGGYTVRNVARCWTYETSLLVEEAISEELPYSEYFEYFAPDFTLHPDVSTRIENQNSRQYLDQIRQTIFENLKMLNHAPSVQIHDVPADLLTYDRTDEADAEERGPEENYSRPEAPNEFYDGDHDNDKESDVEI
Chain of Histone deacetylase 11 (Q96DB2 whole entry): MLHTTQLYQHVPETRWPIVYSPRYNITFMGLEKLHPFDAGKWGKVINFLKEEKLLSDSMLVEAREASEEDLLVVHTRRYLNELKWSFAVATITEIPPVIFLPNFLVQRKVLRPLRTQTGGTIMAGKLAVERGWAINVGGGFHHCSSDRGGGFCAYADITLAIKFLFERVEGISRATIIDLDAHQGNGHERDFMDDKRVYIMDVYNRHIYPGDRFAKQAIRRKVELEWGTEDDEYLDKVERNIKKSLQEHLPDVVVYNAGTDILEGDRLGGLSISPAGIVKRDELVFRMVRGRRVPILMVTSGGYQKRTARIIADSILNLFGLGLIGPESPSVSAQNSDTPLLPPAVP
Chain of Histone deacetylase 2 (Q92769 whole entry): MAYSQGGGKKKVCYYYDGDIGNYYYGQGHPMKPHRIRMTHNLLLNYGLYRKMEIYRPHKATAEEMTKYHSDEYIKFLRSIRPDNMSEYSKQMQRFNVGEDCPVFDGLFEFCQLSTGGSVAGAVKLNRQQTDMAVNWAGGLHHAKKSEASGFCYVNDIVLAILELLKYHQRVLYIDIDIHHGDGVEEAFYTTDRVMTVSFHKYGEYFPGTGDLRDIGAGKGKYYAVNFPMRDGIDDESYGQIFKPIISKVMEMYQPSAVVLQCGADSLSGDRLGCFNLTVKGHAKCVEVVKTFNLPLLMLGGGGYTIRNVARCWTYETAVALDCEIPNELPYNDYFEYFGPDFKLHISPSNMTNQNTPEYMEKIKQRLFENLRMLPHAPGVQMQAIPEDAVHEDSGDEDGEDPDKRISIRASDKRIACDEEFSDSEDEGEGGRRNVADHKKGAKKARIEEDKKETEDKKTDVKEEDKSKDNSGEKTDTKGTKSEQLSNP

## O=C(CCCCCCC(=O)Nc1ccccc1CN1CC[C@H](O)C1)NO
A549
  inhibition of growth at 10 µM: 84%
[1]
  IC50: > 10 µM
MIA PaCa-2
  inhibition of growth at 10 µM: 93%
Mus musculus
  Activity: Non-Toxic
Histone deacetylase 2
  IC50: 0.268 µM
MOLT-4 [2]
  inhibition of growth at 10 µM: 91%
HL-60 [3]
  Activity: 0%
Homo sapiens [4]
  inhibition: Dose-dependent effect
MOLT-4 [5]
  Activity: 57.5%
HL-60 [6]
  Activity: Active
Homo sapiens [7]
  inhibition: Dose-dependent effect
MOLT-4 [8]
  Activity: 2.4%
HL-60 [9]
  Activity: 0.6%
MOLT-4 [10]
  Activity: 1.3%
HL-60 [11]
  IC50: 1 µM
Caco-2
  IC50: 6 µM
HL-60 [12]
  Activity: 6.2%
Histone deacetylase 11
  IC50: > 10 µM
MOLT-4 [13]
  Activity: 4.9%
Histone deacetylase 3
  IC50: 0.368 µM
COLO 205
  inhibition of growth at 10 µM: 92%
MOLT-4 [14]
  Activity: 32.5%
[15]
  IC50: 0.37 µM
MOLT-4 [16]
  IC50: 0.81 µM
Histone deacetylase 8
  IC50: 0.211 µM
MCF7
  inhibition of growth at 10 µM: 93%
PC-3
  IC50: 19 µM
THP-1
  IC50: 1.3 µM
MOLT-4 [17]
  Activity: 1.1%
